# Experimental data of several laboratories.
# Each line is one published result; the experiments were not run side by side.
Compound,target or system,assay,test system,setting,endpoint,result
O=C(O)c1cn(C2CC2)c2cc(N3CCNCC3)c(F)cc2c1=O,Bacillus cereus,"microbial growth, well diffusion",,20 µg/mL,inhibition zone,5 mm
CN(C)CCNC(=O)c1ccc(-c2nc3ccc4[nH]ncc4c3c3c2CCCCC3)c(F)c1,BJ,cell growth or viability,,72 h,GI50,6.58 µM
CCCS(=O)(=O)Oc1ccc(C=NNC(=O)CSc2nc3c(C)cccc3c(=O)n2-c2ccccc2)cc1OC,Salmonella enterica,"microbial growth, broth dilution",TYPHIMURIUM,,MIC,49 µg/mL
COc1cc(CNc2ccc(C(=O)O)cc2)cc(OC)c1O,NCI-H69,"cell growth or viability, resazurin",,72 h,IC50,> 100 µM
CC(C)c1ccc(/C=C2\N=C(SCC(=O)O)N(c3ccccc3)C2=O)cc1,Bacillus cereus,"microbial growth, broth dilution",ATCC14579,,MIC,12 µg/mL
COc1ccc(-n2nc(C(=O)c3ccc(Nc4cnccn4)cc3)sc2=N)cc1,Salmonella enterica,"microbial growth, broth dilution",ATCC13076 TYPHIMURIUM,,MIC,50 µg/mL
CN(C)c1ccc(CNc2ccc(C(=O)O)cc2)cc1,NCI-H69,"cell growth or viability, resazurin",,72 h,IC50,> 100 µM
CC(=O)C1=NN(c2ccc([N+](=O)[O-])cc2)C(=C(C#N)C(=O)c2ccc(Nc3cnccn3)cc2)S1,Salmonella enterica,"microbial growth, broth dilution",ATCC13076 TYPHIMURIUM,,MIC,12.5 µg/mL
Cc1n[nH]c2ccc3nc(-c4ccc(C(=O)NCCN(C)C)cc4F)c4c(c3c12)CCCC4,BJ,cell growth or viability,,72 h,GI50,2.21 µM
COc1ccccc1CNc1ccc(C(=O)O)cc1,NCI-H69,"cell growth or viability, resazurin",,72 h,IC50,> 100 µM
CC(=O)C1=NN(c2ccccc2)C(=C(C#N)C(=O)c2ccc(Nc3cnccn3)cc2)S1,Salmonella enterica,"microbial growth, broth dilution",ATCC13076 TYPHIMURIUM,,MIC,100 µg/mL
Cc1n[nH]c2ccc3nc(-c4ccc(C(=O)NCCN(C)C)cc4)c4c(c3c12)CCCCC4,BJ,cell growth or viability,,72 h,GI50,> 10 µM
CCCS(=O)(=O)Oc1ccc(C=NNC(=O)CSc2nc3ccc(Cl)cc3c(=O)n2-c2ccccc2)cc1OC,Bacillus cereus,"microbial growth, well diffusion",,20 µg/mL,inhibition zone,2 mm
O=C(O)c1ccc(NCc2cccc(O)c2O)cc1,NCI-H69,"cell growth or viability, resazurin",,72 h,IC50,32.2 µM
Cc1n[nH]c2ccc3nc(-c4ccc(C(=O)NCCN(C)C)cc4)c4c(c3c12)CCCC4,BJ,cell growth or viability,,72 h,GI50,7.16 µM
CCS(=O)(=O)Oc1ccc(C=NNC(=O)CSc2nc3ccc(Cl)cc3c(=O)n2-c2ccccc2)cc1,Bacillus cereus,"microbial growth, well diffusion",,20 µg/mL,inhibition zone,2 mm
COc1ccc(N2N=C(C(C)=O)SC2=C(C#N)C(=O)c2ccc(Nc3cnccn3)cc2)cc1,Salmonella enterica,"microbial growth, broth dilution",ATCC13076 TYPHIMURIUM,,MIC,50 µg/mL
Cc1cccc2c(=O)n(-c3ccccc3)c(SCC(=O)NN=Cc3ccc(OS(C)(=O)=O)cc3)nc12,Bacillus cereus,"microbial growth, well diffusion",,20 µg/mL,inhibition zone,2 mm
CCc1nc(C(N)=O)c(Nc2ccc(N3CCC(N4CCN(C)CC4)CC3)c(OC)c2)nc1NC1CCOCC1,BJ,cell growth or viability,,72 h,GI50,> 10 µM
